Experimental data as given in ChEMBL document CHEMBL4765333, “Novel NO-releasing scopoletin derivatives induce cell death via mitochondrial apoptosis pathway and cell cycle arrest” (Eur J Med Chem, 2020).
The source made the active and inactive calls. The calls are words filed in the database; no cut-off is given here.

How the values were obtained:
MDA-MB-231 [1] = experiment: Induction of apoptosis in human MDA-MB-231 cells assessed as early apoptotic cells at 2 uM after 24 hrs by Annexin V/propidium iodide based flow cytometric analysis (reference value: 0.94%); assay type: functional
Procedure, shortened: (§1)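 MDA-MB-231 cells (2×10^5/well) attached 24 h, then treated 24 h with 1, 1.5, 2 or 3 µM, DMSO as control. Cells harvested, PBS-washed, resuspended in binding buffer, stained with Annexin V and PI for 30 min at 37°C in the dark, and analysed by flow cytometry for quadrant percentages; three experiments.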

MDA-MB-231 [2] = experiment: Induction of apoptosis in human MDA-MB-231 cells assessed as late apoptotic cells at 2 uM after 24 hrs by Annexin V/propidium iodide based flow cytometric analysis (reference value: 0.038%); assay type: functional; procedure, shortened: as §1
MDA-MB-231 [3] = experiment: Induction of cell cycle arrest in human MDA-MB-231 cells assessed as accumulation at G2/M phase at 1.5 uM measured after 24 hrs by propidium iodide staining based flow cytometric method (reference value: 18.55%); assay type: functional
MDA-MB-231 [4] = experiment: Induction of cell cycle arrest in human MDA-MB-231 cells assessed as accumulation at G0/G1 phase at 2 uM measured after 24 hrs by propidium iodide staining based flow cytometric method (reference value: 45.71%); assay type: functional
MDA-MB-231 [5] = experiment: Induction of apoptosis in human MDA-MB-231 cells assessed as late apoptotic cells at 1 uM after 24 hrs by Annexin V/propidium iodide based flow cytometric analysis (reference value: 0.038%); assay type: functional; procedure, shortened: as §1
MDA-MB-231 [6] = experiment: Induction of cell cycle arrest in human MDA-MB-231 cells assessed as accumulation at G0/G1 phase at 1 uM measured after 24 hrs by propidium iodide staining based flow cytometric method (reference value: 45.71%); assay type: functional
MCF7 = experiment: Antiproliferative activity against human MCF7 cells assessed as inhibition of cell growth rate at 10 uM measured after 48 hrs by MTT assay; assay type: functional
Procedure, shortened: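 MCF-7 cells in DMEM with 10% FBS exposed to a single 10 µM concentration for 48 h. Read-out by MTT (0.5 mg/ml, 4 h, DMSO dissolution, A570). Inhibition rate given versus untreated control as mean ± SD, n = 3.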

L02 = experiment: Cytotoxicity against human L02 cells assessed as reduction in cell viability measured after 48 hrs by MTT assay; assay type: cell-based; settings: L02, 48 h
Procedure, shortened: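 Cells seeded at ~5,000/well, grown 24 h to partial monolayer, then exposed 48 h at 37°C, 5% CO2 to 0.5, 1, 2, 4, 10 and 20 µM (DMSO ≤0.1%). MTT final 0.5 mg/ml for 4 h, formazan dissolved in DMSO, A570. Survival expressed as % of untreated control; IC50 from dose-response curves; three independent experiments. MDA-MB-231, MCF-7, HepG2 in DMEM; A549 and LO-2 in RPMI-1640; 10% FBS.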

MDA-MB-231 [7] = experiment: Induction of apoptosis in human MDA-MB-231 cells assessed as viable cells at 2 uM after 24 hrs by Annexin V/propidium iodide based flow cytometric analysis (reference value: 99%); assay type: functional; settings: read-out: Activity; procedure, shortened: as §1
MDA-MB-231 [8] = experiment: Induction of apoptosis in human MDA-MB-231 cells assessed as necrotic cells at 1.5 uM after 24 hrs by Annexin V/propidium iodide based flow cytometric analysis (reference value: 0.019%); assay type: functional; procedure, shortened: as §1
MDA-MB-231 [9] = experiment: Induction of apoptosis in human MDA-MB-231 cells assessed as necrotic cells at 3 uM after 24 hrs by Annexin V/propidium iodide based flow cytometric analysis (reference value: 0.019%); assay type: functional; procedure, shortened: as §1
MDA-MB-231 [10] = experiment: Induction of apoptosis in human MDA-MB-231 cells assessed as up-regulation of Bad expression at 1.5 to 6 uM measured after 8 hrs by Western blot analysis; assay type: functional, cell-based; settings: dose 1.5-6 µM
Procedure, shortened: (§2)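 MDA-MB-231 cells (8×10^5 per 60 mm dish) attached 24 h, then exposed 8 h to 1.5, 3 or 6 µM, DMSO as control. Lysates quantified by BCA; 30 µg protein run on 4–20% SDS-PAGE, transferred to PVDF, probed for Bcl-2, Bax, Bad, cleaved caspase-9, cleaved caspase-3 and PARP, with ECL detection. Densitometric relative levels; three experiments.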

MDA-MB-231 [11] = experiment: Induction of mitochondrial membrane potential depolarization in human MDA-MB-231 cells assessed as proportion of cells with depolarized MMP at 1.5 uM incubated for 18 hrs by JC-1 staining based flow cytometry (reference value: 0.72%); assay type: functional
[12] = (§3) Induction of intracellular reactive oxygen species generation in human MDA-MB-231 cells assessed as proportion of FL1-H negative cells at 1 uM measured after 24 hrs by DCFH-DA staining based flow cytometry analysis (reference value: 52.2%); assay type: functional, MDA-MB-23
MDA-MB-231 [13] = experiment: Induction of cell cycle arrest in human MDA-MB-231 cells assessed as accumulation at S phase at 1 uM measured after 24 hrs by propidium iodide staining based flow cytometric method (reference value: 36.25%); assay type: functional
MDA-MB-231 [14] = experiment: Induction of apoptosis in human MDA-MB-231 cells assessed as up-regulation of Bax expression at 1.5 to 6 uM measured after 8 hrs by Western blot analysis; assay type: functional, cell-based; settings: dose 1.5-6 µM; procedure, shortened: as §2
[15] = Induction of intracellular reactive oxygen species generation in human MDA-MB-231 cells assessed as proportion of FL1-H negative cells at 1.5 uM measured after 24 hrs by DCFH-DA staining based flow cytometry analysis (reference value: 52.2%); assay type: functional, MDA-MB-23
MDA-MB-231 [16] = experiment: Induction of intracellular reactive oxygen species generation in human MDA-MB-231 cells at 2 uM measured after 24 hrs by DCFH-DA staining based flow cytometry analysis relative to control; assay type: functional
Procedure, shortened: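 MDA-MB-231 cells at 2×10^5 cells/well, grown 24 h, exposed 24 h to compound (1, 1.5, 2 µM) or DMSO control. Cells then took up DCFH-DA for 30 min at 37°C in the dark, were PBS-washed, resuspended in serum-free medium and analysed by flow cytometry. Relative DCF level vs control; mean ± SD, n = 3.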

MDA-MB-231 [17] = experiment: Induction of apoptosis in human MDA-MB-231 cells assessed as viable cells at 3 uM after 24 hrs by Annexin V/propidium iodide based flow cytometric analysis (reference value: 99%); assay type: functional; settings: read-out: Activity; procedure, shortened: as §1
[18] = as §3, with “at 2” for “at 1”, “uM pretreated with ROS scavenger, NAC for 2 hrs prior to incubation with compound and” for “uM”; assay type: functional, MDA-MB-23
MDA-MB-231 [19] = experiment: Induction of apoptosis in human MDA-MB-231 cells after 24 hrs by Hoechst33342 staining based fluorescence inverted microscopic analysis; assay type: functional, cell-based; settings: dose 0.5-1.5 µM
Procedure, shortened: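 MDA-MB-231 cells (5×10^4/well) attached 24 h, then treated 24 h with 0.5, 1 or 1.5 µM (DMSO vehicle control). Stained with Hoechst 33342 at 10 µg/ml for 5 min at 37°C in the dark, washed with PBS, and examined by inverted fluorescence microscopy for apoptotic nuclear morphology.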

MDA-MB-231 [20] = experiment: Induction of apoptosis in human MDA-MB-231 cells assessed as early apoptotic cells at 1 uM after 24 hrs by Annexin V/propidium iodide based flow cytometric analysis (reference value: 0.94%); assay type: functional; procedure, shortened: as §1

Compound: COc1cc2cc(N)c(=O)oc2cc1OCCCOc1no[n+]([O-])c1S(=O)(=O)c1ccccc1
- Activity (MDA-MB-231 [1]): 12.9%
- Activity (MDA-MB-231 [2]): 15.8%
- Activity (MDA-MB-231 [3]): 30.11%
- Activity (MDA-MB-231 [4]): 38.05%
- Activity (MDA-MB-231 [5]): 8.17%
- Activity (MDA-MB-231 [6]): 43.06%
- inhibition at 10 µM (MCF7): 91.5%
- IC50 (L02): 9.16 µM
- viability at 2 µM (MDA-MB-231 [7]): 71.1%
- Activity (MDA-MB-231 [8]): 0.31%
- Activity (MDA-MB-231 [9]): 0.31%
- Activity (MDA-MB-231 [10]): Active
- Activity (MDA-MB-231 [11]): 17.7%
- Activity [12]: 35%
- Activity (MDA-MB-231 [13]): 28.05%
- Activity (MDA-MB-231 [14]): Active
- Activity [15]: 17.3%
- fold change (FC) (MDA-MB-231 [16]): 2.16
- viability at 3 µM (MDA-MB-231 [17]): 65.6%
- Activity [18]: 49%
- Activity (MDA-MB-231 [19]): Dose-dependent effect
- Activity (MDA-MB-231 [20]): 3.75%
